Screening data from PubChem.
Compounds with a hit are over-represented: about 1.4% of the library has one in this group of screens.
Rev-erbA mod: Rev-erb alpha (human) modulation | 0.79% of 370,000 active | AID 1259318 | activity, % at 10 µM | Rev-erbα–FITC-DNA binding, fluorescence polarization, 90 min;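 active = activity above about 14%, limit read from the data; passing the limit was not always enough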
Target sequence (P20393 whole entry, looked up): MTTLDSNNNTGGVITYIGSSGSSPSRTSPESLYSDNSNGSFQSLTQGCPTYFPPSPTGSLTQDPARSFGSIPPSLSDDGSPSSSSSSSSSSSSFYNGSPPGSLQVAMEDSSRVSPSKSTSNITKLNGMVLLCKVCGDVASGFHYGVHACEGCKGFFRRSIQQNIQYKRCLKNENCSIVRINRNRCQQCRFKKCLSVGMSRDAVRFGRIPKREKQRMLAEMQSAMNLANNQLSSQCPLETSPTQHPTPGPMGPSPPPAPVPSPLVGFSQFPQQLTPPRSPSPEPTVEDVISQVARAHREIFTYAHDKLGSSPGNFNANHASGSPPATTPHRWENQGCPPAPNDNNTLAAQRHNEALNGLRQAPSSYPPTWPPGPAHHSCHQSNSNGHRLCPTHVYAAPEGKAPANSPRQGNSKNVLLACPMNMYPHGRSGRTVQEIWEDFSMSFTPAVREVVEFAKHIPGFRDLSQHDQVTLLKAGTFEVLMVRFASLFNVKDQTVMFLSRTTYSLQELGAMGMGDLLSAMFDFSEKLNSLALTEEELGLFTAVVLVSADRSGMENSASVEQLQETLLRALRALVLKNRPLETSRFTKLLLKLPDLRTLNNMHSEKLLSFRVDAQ
PG9 binder: small molecules binding HIV-1 gp120 antibody PG9 | TR-FRET gp120-PG9 antibody binding | inhibition, % at 6.7 µM | 0.43% of 360,000 active | AID 624416; in the data active = inhibition above about 8.5%
NR2E3 ag-1: NR2E3 (human) agonism. GST-NR2E3/biotin-RetCOR TR-FRET, 1536-well. 0.12% of 320,000 active. inhibition of corepressor binding, % at 4.78 µM. AID 2300. Q9Y5X4;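 active = percent inhibition above the cutoff of mean plus 3 SD of all tested compounds, set per screening campaign, cut at about 20% in these data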
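Assay system: NR2E3–RetCOR corepressor complex. Quantity: 1.35 nM GST-NR2E3. Buffer or medium: pH 7.5 Tris-based buffer. Reagent: biotinylated RetCOR corepressor at 7 nM final. Schedule: 5 h at 4 °C. Detection: TR-FRET, emission read at 617 and 671 nm. Replicates: one well per compound, singlicate testing.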
NR2E3 ag-2: activates human NR2E3 receptor | CHO-S Gal4-NCOR/VP16-NR2E3 two-hybrid, luciferase | inhibition of corepressor binding, % at 3.98 µM | 0.35% of 360,000 active | AID 602229;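 active = inhibition above the mean of all tested compounds plus 3 SD, cut at about 70% in these data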;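 also: higher means lower luciferase signal from less NR2E3 corepressor binding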
NR2E3 ag confirm: confirmation of human NR2E3 agonists; shares compounds with NR2E3 ag-2; CHO-S mammalian two-hybrid NR2E3-NCOR, luciferase luminescence; inhibition, % at 3.98 µM; 51% of 2,300 active; AID 624378;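 active = average inhibition above a cutoff equal to the mean inhibition of all tested compounds plus one SD, cut at about 70% in these data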
VP16 counter: GAL4-VP16 reporter inhibition in NR2E3 agonist counterscreen; shares compounds with NR2E3 ag-2; CHO-S GAL4-VP16 luciferase reporter, luminescence; inhibition, % at 3.98 µM; 29% of 2,300 active; AID 624379;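 active = mean inhibition above a cutoff equal to the average over all tested compounds plus one standard deviation, cut at about 70% in these data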;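 also: luciferase from a UAS reporter driven by GAL4-VP16 transactivation; higher means less reporter light so more repression of VP16 activity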
Numbers stand for hits; n = inactive; x = no result given.

SMILES	Rev-erbA mod	PG9 binder	NR2E3 ag-1	NR2E3 ag-2	NR2E3 ag confirm	VP16 counter
C[C@@H]1ON(C)[C@H]2C[C@H]3c4[nH]c5c(-c6ccc7c(c6)OCO7)cccc5c4CCN3C(=O)[C@@H]12	n	n	x	x	x	x
COc1ccccc1-n1cnnc1SCC(=O)Nc1cc(C(C)(C)C)nn1-c1ccccc1	n	n	n	n	x	x
Cc1sc2ncnc(NCc3cccs3)c2c1C	n	n	n	78.4	96.1	80.7
Cc1ccnc(NC(=O)CCCOc2cc(=O)n(C)c3ccccc23)c1	n	n	n	n	72.6	n
COc1cccc(C=Nc2ccc3c(c2)OCCO3)c1O	x	x	n	74	n	n
CC(C)c1cc(C(=O)NC2CCCc3c2cnn3-c2ccccc2F)no1 (stereo unspecified)	n	n	n	n	n	n
NC(=O)C1CCN(c2ncc(Br)cn2)CC1	n	x	x	x	x	x
O=C(OCCOc1ccc(Cl)cc1)c1cc(S(=O)(=O)N2CCCCC2)ccc1N1CCOCC1	n	n	x	n	73	n
Cc1ccccc1Oc1cc(-n2ncc(Cl)c(Cl)c2=O)ncn1	n	n	n	n	n	n
COc1cc(F)c(S(=O)(=O)N2CCCN(S(=O)(=O)c3cccc(N)c3)CC2)c(F)c1	n	x	x	x	x	x
COc1cc(/C=N/n2c(-c3cc(-c4ccccc4)n[nH]3)n[nH]c2=S)ccc1OCc1ccccc1	n	x	x	x	x	x
NNC(=S)NCCc1ccccc1	n	n	n	n	n	n
CN=c1scc(-c2cccs2)n1/N=C/c1ccc(O)c(O)c1O	n	n	n	n	x	x
CCCCCCCCN1C(=O)[C@@H](CC(=O)NCCCOCCCC)C[C@@]2(C(=O)OC)C1=C[C@H](C(C)(C)C)O[C@@H]2C	n	n	x	x	x	x
CCc1ccc([C@H]2C(C(=O)O)=C[C@@H](CC3CCCC3)N2S(=O)(=O)c2ccc(C)cc2)cc1	n	n	x	n	n	n
O=C(Nc1ccc(N2CCN(C(=O)c3ccco3)CC2)cc1)c1ccc2c(c1)OCO2	n	n	n	n	n	n
CCC1(C)Cc2c(sc3nc(SCC(=O)c4ccccc4)[nH]c(=O)c23)CO1 (stereo unspecified)	n	n	n	n	x	x
COCCN(Cc1cc2cc3c(cc2nc1Cl)OCO3)C(=O)Nc1ccc(OC)cc1	n	n	n	n	x	x
S=c1nc2ccccc2c2nc(-c3ccccc3)[nH]n12	n	n	n	83	n	n
COc1cc(NS(=O)(=O)c2ccc(N/C=C\C(=O)c3ccc(C)cc3)cc2)nc(OC)n1	n	n	n	n	x	x
O=S1(=O)c2ccc(Br)cc2OC[C@H](Cc2ccccc2)N1Cc1cn(CCC2OCCCO2)nn1	n	x	x	x	x	x
CC(C)NC(=S)N/N=C1\CCCCC1C1CCCCC1 (stereo unspecified)	n	n	n	n	n	n
CCOc1ccc(S(=O)(=O)Nc2ccc3c(c2)n(C)c(=O)n3C)cc1	n	n	n	74	n	n
CCOc1ccc(C(=O)Nc2ccc(NC(=O)c3ccco3)c(Cl)c2)cc1Cl	n	n	n	n	x	x
COc1cc(/C=N/NC(=O)c2[nH]nc3c2CCc2ccccc2-3)ccc1O	n	n	n	n	n	n
SMILES	Rev-erbA mod	PG9 binder	NR2E3 ag-1	NR2E3 ag-2	NR2E3 ag confirm	VP16 counter
CC(=O)N1CCN(C(=O)c2ccc(Cl)c(S(=O)(=O)N3CCCC3)c2)CC1	n	n	x	n	x	x
CN(Cc1ccccc1)C(=O)Cn1c(=O)oc2cc(S(=O)(=O)NCc3ccccc3)ccc21	n	n	n	n	n	n
Cc1ccc2c(c1)C1CS(=O)(=O)N(Cc3ccccc3)CN1C2 (stereo unspecified)	n	x	x	x	x	x
CCC(CO)Nc1cccc2c1S(=O)(=O)N(Cc1cn(Cc3ccc(C(F)(F)F)cc3)nn1)Cc1ccccc1O2 (stereo unspecified)	n	x	x	x	x	x
CCc1ccc(S(=O)(=O)/N=C2\C=C(Nc3ccc(O)cc3)C(=O)c3ccccc32)cc1	x	x	n	113.0	99.9	100.5
CC(C)c1cccc(-c2csc(C(C)(O)c3ccncc3)n2)c1 (stereo unspecified)	n	n	x	85	93	80
O=C1NC(=S)SC1=Cc1ccccc1Cl	n	n	x	n	79	73
CC(=NNC(=S)Nc1cccc(Cl)c1)c1ccccn1	n	n	x	95.4	n	n
O=C(CN1C(=O)c2ccccc2S1(=O)=O)c1ccc(F)cc1	n	n	n	n	x	x
